Measurements reported in ChEMBL document CHEMBL1127310, “Synthesis and anticonvulsant activities of alpha-acetamido-N-benzylacetamide derivatives containing an electron-deficient alpha-heteroaromatic substituent” (1994).

Key:
Format in all cases: functional
[1] = organism: Mus musculus; experiment: Median neurologically impairing dose was determined in mice using the rotarod test
How it was run: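 Male Carworth Farms No. 1 mice dosed ip and placed on a 1-in. knurled rod turning at 6 rpm. Neurotoxicity means failure to stay on the rod for 1 min. Four mice per dose in the screen, then normally eight mice per dose for the dose-response, at time of peak effect.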

[2] = test system: Mus musculus; experiment: Effective dose required to prevent tonic extension of the hind limbs in mice in the maximal electroshock seizures (MES) test when administered intraperitoneally; conditions: Hindlimb, ip
How it was run: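 Male Carworth Farms No. 1 mice, drug given ip. Seizures elicited by 60-cycle alternating current, 50 mA, for 0.2 s via corneal electrodes. Protection means no tonic hind-limb extension. Phase I screen at 30, 100 and 300 mg/kg. Dose-response then run at varied doses, normally eight mice per dose, at time of peak effect (0.5 h or 0.25 h).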

[3] = Protective Index was determined using the ratio of TD50/ED50 value
How it was run: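 PI is TD50/ED50 in ip-dosed mice. TD50 comes from the rotorod or the horizontal screen test. ED50 comes from the MES test. Not determined when there was no MES activity below 100 mg/kg.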

Row | Structure (SMILES) | TD50 [1] [mg/kg] | ED50 [2] [mg/kg] | PI [3]
1 | CCC1(c2ccccc2)C(=O)NC(=O)NC1=O [PHENOBARBITAL] | 69 | – | –
2 | CC(=O)NC(C(=O)NCc1ccccc1)c1ccccn1 (centres undefined) | < 100 | 10.8 | –
3 | CC(=O)NC(C(=O)NCc1ccccc1)c1cccs1 (centres undefined) | < 100 | – | –
4 | CC(=O)NC(C(=O)NCc1ccccc1)c1ncco1 (centres undefined) | 38.6 | – | 3.7
5 | CC(=O)NC(C(=O)NCc1ccccc1)c1ccccc1 (centres undefined) | > 40 | – | –
6 | CC(=O)NC(C(=O)NCc1ccccc1)c1ncccn1 (centres undefined) | 56.7 | 8.1 | 7
7 | CC(=O)NC(C(=O)NCc1ccccc1)c1nccs1 (centres undefined) | 69.1 | – | 5.7
8 | CC(=O)NC(C(=O)NCc1ccccc1)c1ccco1 (centres undefined) | ~40 | – | > 3.9
9 | CC(=O)NC(C(=O)NCc1ccccc1)c1ccc[nH]1 (centres undefined) | < 100 | – | –
10 | CC(=O)NC(C(=O)NCc1ccccc1)c1cnccn1 (centres undefined) | 58.2 | 14.8 | 3.9
11 | CC(=O)NC(C(=O)NCc1ccccc1)c1ccsc1 (centres undefined) | < 100 | – | –
